Compound activity (PubChem BioAssay)
Sampled rows, rich in hits. Any-hit rate of the full collection: about 8.7%.
PostGolgi yeast = growth inhibition of a yeast mutant, post-Golgi transport screen | post-Golgi transport phenotypic cell assay | inhibition, % at 10 µM | 98,000 tested, 0.9% active;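 note: yeast cells grown in 1536-well plates; yeast grown about 18 h at 30C before absorbance read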
Ecoli WT expand = growth inhibitors of E. coli BW25113 wild type | OD600 absorbance | growth inhibition, % at 100 µM | 98,000 tested, 0.15% active | AID 710;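 active = growth inhibition above about 50% at one test dose, limit read from the data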;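 note: growth measured after 20 h incubation at 37 °C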
Cav3 T inh = blocks human Cav3.2 T-type calcium channel; B-score at 10 µM; AID 449739; 100,000 tested, 4% active; Cav3.2-expressing cells, Fluo-4 calcium fluorescence FDSS; hits give low values;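 active = single-dose well whose peak fluorescence ratio is a statistical outlier from its plate by either plate-standardised score or position-corrected B-score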
PostGolgi ctrl = growth of the yeast control strain, post-Golgi counter-screen; efflux-deficient yeast background strain, growth absorbance A615, 16 h; inhibition, % at 10 µM; 98,000 tested, 5% active
PTK2B oligo ant = blocks oligomerization of human Pyk2 in cells; Q14289; Q293 cells, Pyk2 FERM NanoBiT luminescence; hits give low values; z-score (the deposit names both 25 µM and 10 µM); 99,000 tested, 0.83% active; AID 1347419;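 active = Z-score of -3 or lower, scaled per plate to the spread of control and sample wells; inactive = z-score above -3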;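 note: negative z-score means lost luminescence so less FERM oligomerization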
Target sequence (Q14289 whole entry, looked up): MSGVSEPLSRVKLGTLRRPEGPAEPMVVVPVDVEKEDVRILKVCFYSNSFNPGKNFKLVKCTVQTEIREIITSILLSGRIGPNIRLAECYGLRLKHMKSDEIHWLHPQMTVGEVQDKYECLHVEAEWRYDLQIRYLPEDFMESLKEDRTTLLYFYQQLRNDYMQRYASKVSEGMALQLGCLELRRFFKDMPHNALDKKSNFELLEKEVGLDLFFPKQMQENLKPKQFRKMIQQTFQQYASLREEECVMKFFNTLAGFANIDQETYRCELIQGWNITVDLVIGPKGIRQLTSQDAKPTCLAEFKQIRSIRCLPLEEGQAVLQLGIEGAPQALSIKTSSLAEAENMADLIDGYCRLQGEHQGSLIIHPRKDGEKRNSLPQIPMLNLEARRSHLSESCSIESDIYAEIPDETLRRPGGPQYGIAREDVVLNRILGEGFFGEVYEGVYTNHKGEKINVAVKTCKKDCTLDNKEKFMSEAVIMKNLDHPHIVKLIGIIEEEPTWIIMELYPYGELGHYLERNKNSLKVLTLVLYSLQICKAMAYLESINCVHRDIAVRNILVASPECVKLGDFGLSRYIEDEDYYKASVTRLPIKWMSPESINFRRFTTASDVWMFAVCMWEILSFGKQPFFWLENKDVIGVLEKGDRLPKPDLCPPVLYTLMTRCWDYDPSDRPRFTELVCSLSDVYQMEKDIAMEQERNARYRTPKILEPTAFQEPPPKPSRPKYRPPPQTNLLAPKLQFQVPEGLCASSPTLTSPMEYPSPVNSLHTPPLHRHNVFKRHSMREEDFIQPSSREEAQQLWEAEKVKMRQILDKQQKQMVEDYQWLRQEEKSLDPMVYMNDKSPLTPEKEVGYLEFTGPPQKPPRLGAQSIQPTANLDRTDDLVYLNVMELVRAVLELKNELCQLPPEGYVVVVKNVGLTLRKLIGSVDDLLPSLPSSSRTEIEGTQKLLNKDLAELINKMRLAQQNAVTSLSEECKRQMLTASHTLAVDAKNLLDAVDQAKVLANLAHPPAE
Ecoli tolC = growth inhibitors of E. coli BW25113 tolC mutant. OD615. growth inhibition, % at 10 µM (by protocol). 65,000 tested, 2.2% active;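 active = growth inhibition at or above a cutoff equal to the mean over every tested compound plus 3 SD, cut at about 60% in these data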;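 note: growth measured after 20 h incubation at 37 °C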
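signal = optical density read at 615 nm | test system = E. coli ΔtolC::kan strain BW25113 | timing = 20 h compound exposure of bacteria at 37 °C | buffer or medium = LB medium plus 50 µg/mL kanamycin | compound dosing = 10 µM final, single dose | evaluation = % inhibition of E. coli growth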
Numbers without * were called inactive. Cut-off read from the data, not from the text of the source, unless noted: active = inhibition above about 30%; inactive = the rest.

CC(=O)Nc1cccc(N(C)S(C)(=O)=O)c1 was read as PostGolgi yeast -2, Ecoli WT expand 0, Cav3 T inh -0.15, PostGolgi ctrl 2, PTK2B oligo ant 0.27 and Ecoli tolC -12.
Screening CCOC(=O)C1C(=O)Oc2ccc3ccccc3c2C1C1CCOC1=O (configuration not stated) returned PostGolgi yeast -5, Ecoli WT expand -2, Cav3 T inh -0.012, PostGolgi ctrl 2 and Ecoli tolC -2.
`c1ccc2c(c1)oc1c(NCC3CCCO3)ncnc12` (configuration not stated) gave PostGolgi yeast 0, Ecoli WT expand -2, Cav3 T inh -0.28, PostGolgi ctrl 8 and PTK2B oligo ant 1.3.
Cc1ccc(OCc2nnc(SCC(=O)Nc3ccc4c(c3)OCCO4)n2Cc2ccco2)cc1 was read as PostGolgi yeast 1, Ecoli WT expand -17, Cav3 T inh -6*, PostGolgi ctrl 12, PTK2B oligo ant 1.8 and Ecoli tolC 49.
`O=C(CSc1nnc(-c2cccnc2)n1-c1ccccc1)N1CCN(c2ccc(F)cc2)CC1` gave PostGolgi yeast 0, Ecoli WT expand 7, Cav3 T inh 4*, PostGolgi ctrl -7 and PTK2B oligo ant 0.65.
`CCOC(=O)CN(C(=O)CSc1nnc2c(n1)[nH]c1ccccc12)c1ccccc1` gave PostGolgi yeast 3, Ecoli WT expand -4, Cav3 T inh 0.1, PostGolgi ctrl -6, PTK2B oligo ant -2.7 and Ecoli tolC 6.
For Cc1cccc(N2CCN(c3nc4ccccc4n4cnnc34)CC2)c1C the results were PostGolgi yeast 0, Ecoli WT expand 2, Cav3 T inh -1.1, PostGolgi ctrl 37* and Ecoli tolC 20.
`CCOC(=O)c1c(N2C(=O)Nc3cc(Cl)c(Cl)cc3N2O)sc2c1CCCCC2` gave PostGolgi yeast -6, Ecoli WT expand -5, Cav3 T inh -3.9*, PostGolgi ctrl 7 and PTK2B oligo ant -0.8.
`CCOc1ccccc1N1CCN(c2nc3ccccc3nc2C(C#N)C(=O)OC)CC1` (configuration not stated) gave PostGolgi yeast 25, Ecoli WT expand -17, Cav3 T inh -7.6*, PostGolgi ctrl 3, PTK2B oligo ant -0.94 and Ecoli tolC 7.
Screening CC1(C)NC(=O)N(CC(O)Cn2nnc3ccccc32)C1=O (configuration not stated) returned PostGolgi yeast 5, Ecoli WT expand 4, PostGolgi ctrl -3, PTK2B oligo ant 1.5 and Ecoli tolC 21.
Clc1cc(Cl)cc(CSc2nnc(-c3sccc3-n3cccc3)o2)c1 was read as PostGolgi yeast -2, Ecoli WT expand -5, Cav3 T inh -0.68, PostGolgi ctrl -1 and PTK2B oligo ant -1.6.
`Cc1cc2ncn(/N=C/c3cc(Br)ccc3O)c2cc1C` gave PostGolgi yeast 11, Ecoli WT expand -1, Cav3 T inh 0.47, PostGolgi ctrl 35* and Ecoli tolC -2.
Screening O=C(Nc1ccc(Cl)cn1)C1CCCN1S(=O)(=O)c1ccccc1 (configuration not stated) returned PostGolgi yeast 0, Ecoli WT expand 8, Cav3 T inh 0.18, PostGolgi ctrl -2, PTK2B oligo ant 0.72 and Ecoli tolC 13.
`CCOC(=O)C1=C(C)N(CCCC(=O)O)C(=O)NC1c1ccc(C(F)(F)F)cc1` (configuration not stated) gave Cav3 T inh 1.2.
Screening Cc1ccc(-n2ncc3c(N4CCCC(C)C4)ncnc32)c(C)c1 (configuration not stated) returned Cav3 T inh 0.74 and Ecoli tolC 41.
For CCCNC(=O)CCC(=O)Nc1ncc(-c2ccc(C)cc2)n1C the results were PostGolgi yeast -9, Ecoli WT expand 6, Cav3 T inh 1.1, PostGolgi ctrl 9, PTK2B oligo ant -1.9 and Ecoli tolC 38.
`COc1ccc(CNC(=O)CN(CC2CCCO2)C(=O)CNS(=O)(=O)c2ccc(F)cc2)cc1` (configuration not stated) gave PostGolgi yeast -1, Ecoli WT expand -7, Cav3 T inh -6.2*, PostGolgi ctrl 9, PTK2B oligo ant -0.17 and Ecoli tolC -16.
Screening Cc1ccc2nc(SCC(=O)N3CCOCC3)[nH]c2c1 returned PostGolgi yeast 1, Ecoli WT expand 4, Cav3 T inh 0.15, PostGolgi ctrl 7 and PTK2B oligo ant 0.35.
`Cc1ccc(C)c(N2CCN(Cc3nnnn3C3CCCCC3)CC2)c1` gave PostGolgi yeast 18, Ecoli WT expand -11, PostGolgi ctrl 38*, PTK2B oligo ant -0.43 and Ecoli tolC 35.
Cc1cccc2cc(-c3nc4c(C)cccn4c3NCc3ccco3)c(=O)[nH]c12 was read as PostGolgi yeast 44*, Ecoli WT expand -1, Cav3 T inh -2.1, PostGolgi ctrl 56* and PTK2B oligo ant -0.38.
For COc1cccc(C(=O)Nc2ccc(NC(=O)C(C)(C)C)cn2)c1 the results were PostGolgi yeast -1, Ecoli WT expand 9, Cav3 T inh 0.67, PostGolgi ctrl -2, PTK2B oligo ant -0.06 and Ecoli tolC -8.
For O=[N+]([O-])c1cc(/C=N\Nc2nccs2)ccc1O the results were PostGolgi yeast 7, Ecoli WT expand 0 and PostGolgi ctrl -3.
For NC(=O)c1cc(Br)cc2c3c([nH]c12)CCCC3 the results were PostGolgi yeast 5, Ecoli WT expand -4, Cav3 T inh -0.41, PostGolgi ctrl 78*, PTK2B oligo ant 0.37 and Ecoli tolC 56.
`Fc1ccc(N2CCN(c3ccc4c(C(F)(F)F)cc(C(F)(F)F)nc4n3)CC2)cc1` gave PostGolgi yeast 14, Ecoli WT expand -12, Cav3 T inh -4*, PostGolgi ctrl 75* and PTK2B oligo ant -0.54.
Screening COc1ccc(OC)c(C2=Nn3c(nnc3-c3ccncc3)SC2)c1 returned Ecoli tolC 17.
CCN(C(=O)c1ccc2c(Cl)c3c(nc2c1)CCC3)c1cccc(C)c1 was read as Cav3 T inh -5.6*.
For CCn1c(CNC(=O)c2ccco2)nnc1SCC(=O)Nc1ccc(Br)cc1F the results were Cav3 T inh -0.24 and PTK2B oligo ant 0.5.
Screening Cc1ccc(Cl)cc1N1CCN(S(=O)(=O)c2ccc3c(c2)oc(=O)n3C)CC1 returned PostGolgi yeast -3, Ecoli WT expand -1, Cav3 T inh -2.1, PostGolgi ctrl 37*, PTK2B oligo ant -1.5 and Ecoli tolC 18.
Screening COc1ccc(OC(=O)c2cnn(-c3ccccc3)c2C)cc1 returned PostGolgi yeast 10, Ecoli WT expand 6, Cav3 T inh -0.51, PostGolgi ctrl 4 and PTK2B oligo ant -0.42.
`COc1ccc2c(c1)CCc1c(C(=O)N3CCCc4ccccc43)noc1-2` gave PostGolgi yeast -4, Ecoli WT expand -13, Cav3 T inh -2.6, PostGolgi ctrl 14, PTK2B oligo ant -2.7 and Ecoli tolC 71*.
